From ChEMBL document CHEMBL1143707, “7-Arylpiperazinylalkyl and 7-tetrahydroisoquinolinylalkyl derivatives of 8-alkoxy-purine-2,6-dione and some of their purine-2,6,8-trione analogs as 5-HT(1A), 5-HT(2A), and 5-HT(7) serotonin receptor ligands” (Bioorg Med Chem, 2007)

How the values were obtained:
Assay type in all cases: functional
Mus musculus [1] = test: Effect on compound induced hypothermia in Swiss Albino mouse at 5 mg/kg, sc in presence of 0.1 mg/kg WAY 100635 after 30 mins relative to control
How it was run: (§1)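 Male Albino Swiss mice. WAY 100635 (0.1 mg/kg sc, in distilled water) given 15 min before the agonist (5 mg/kg sc, in saline). Rectal temperature recorded 30 and 60 min after agonist and expressed as Δt from basal; n = 8 per group; compared with vehicle + agonist group.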

Mus musculus [2] = test: Decrease in body temperature in Swiss Albino mouse at 5 mg/kg, sc after 30 mins relative control; details: route subcutaneous
How it was run: (§2)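 Male Albino Swiss mice (24-28 g); drug dissolved in saline, injected sc at 10 mL/kg. Rectal temperature recorded with a thermometer at 30 and 60 min after injection. Result expressed as change (Δt) from basal temperature taken at the start of the experiment; n = 8 per group; mean ± SEM versus vehicle.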

Mus musculus [3] = test: Decrease in body temperature in Swiss Albino mouse at 5 mg/kg, sc after 60 mins relative control; details: route subcutaneous; how it was run: as §2
Mus musculus [4] = test: Effect on compound induced hypothermia in Swiss Albino mouse at 5 mg/kg in presence of 0.1 mg/kg WAY 100635 after 60 mins relative to control; how it was run: as §1
Mus musculus [5] = test: Locomotor activity in Swiss Albino mouse assessed as number of crossings in 6 mins at 10 mg/kg, ip administered 30 mins before the test; details: route intraperitoneal
How it was run: (§3)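 Male Albino Swiss mice dosed ip 30 min before test (compound in 1% Tween 80; imipramine in distilled water); individual cages with IR beam sensors, consecutive beam breaks scored as ambulatory counts during first 6 min and over a 30-min session; n = 10/group; mean ± SEM.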

Mus musculus [6] = test: Locomotor activity in Swiss Albino mouse assessed as number of crossings in 6 mins at 30 mg/kg, ip administered 30 mins before the test; details: route intraperitoneal; how it was run: as §3
Mus musculus [7] = test: Antidepressant activity in Swiss Albino mouse assessed as immobility time during final 4 mins of 6 mins session at 30 mg/kg, ip administered 30 mins before the test in forced-swimming test; details: route intraperitoneal
Mus musculus [8] = test: Locomotor activity in Swiss Albino mouse assessed as number of crossings in 6 mins at 20 mg/kg, ip administered 30 mins before the test; details: route intraperitoneal; how it was run: as §3
Mus musculus [9] = test: Antidepressant activity in Swiss Albino mouse assessed as immobility time during final 4 mins of 6 mins session at 20 mg/kg, ip administered 30 mins before the test in forced-swimming test; details: route intraperitoneal
How it was run: (§4)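 Male Albino Swiss mice (24-28 g), ip in 1% aqueous Tween 80 suspension (10 mL/kg), 30 min pretest; single glass cylinder (25 cm high, 10 cm diameter), 6 cm water at 23–25 °C for 6 min; immobility (floating, minimal head-keeping movements) timed over final 4 min; n = 9-10/group; mean ± SEM.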

Mus musculus [10] = test: Antidepressant activity in Swiss Albino mouse assessed as immobility time during final 4 mins of 6 mins session at 10 mg/kg, ip administered 30 mins before the test in forced-swimming test; details: route intraperitoneal; how it was run: as §4
Mus musculus [11] = test: Locomotor activity in Swiss Albino mouse assessed as number of crossings in 30 mins at 30 mg/kg, ip administered 30 mins before the test; details: route intraperitoneal; how it was run: as §3
Mus musculus [12] = test: Locomotor activity in Swiss Albino mouse assessed as number of crossings in 30 mins at 10 mg/kg, ip administered 30 mins before the test; details: route intraperitoneal; how it was run: as §3

SMILES	Activity (Mus musculus [1]) [°C]	Activity (Mus musculus [2]) [°C]	Activity (Mus musculus [3]) [°C]	Activity (Mus musculus [4]) [°C]	Activity (Mus musculus [5])	Activity (Mus musculus [6])	Activity (Mus musculus [7]) [s]	Activity (Mus musculus [8])	Activity (Mus musculus [9]) [s]	Activity (Mus musculus [10]) [s]	Activity (Mus musculus [11])	Activity (Mus musculus [12])
CCCN(CCC)C1CCc2cccc(O)c2C1 (configuration not stated) [8-OH-DPAT]	-0.1	-1	-0.7	0.1	–	–	–	–	–	–	–	–
CN(C)CCCN1c2ccccc2CCc2ccccc21 [IMIPRAMINE]	–	–	–	–	338	300.9	76.4	314.9	107.8	149.1	602.3	877
